The array DNA melting data of Ke et al. (doi:10.1101/2024.01.08.574731)

Experiments:
[1] = melting temperature; fluorescence melt of hairpins on a sequencing array, two-state fit, raised by 9.35 °C to match UV melts; conditions: sodium 0.088 M
Outline: (§1)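 Folding enthalpy and melting temperature come from bootstrapped two-state fits to Cy3 fluorescence of library hairpins carrying annealed Cy3 and quencher oligos on a sequenced MiSeq flow cell. Imaging was done in 50 mM Na-HEPES pH 8.0, 25 mM NaCl, stepping by 2.5 °C up to 60 °C, and signals were normalised to pre-quench Cy3 and to control constructs. Results of four replicates were combined by inverse variance, and fitted temperatures were raised by 9.35 °C to match UV melts.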

[2] = folding enthalpy; higher = less favourable; fluorescence melt of hairpins on a sequencing array, two-state fit; conditions: sodium 0.088 M
Outline: as §1

Sequence	Tm [1]	folding enthalpy [2]
GCGACGACTCGC ((((....))))	45.8 °C	-71 kJ/mol
GATCGGCCACCCGATC ((((((....))))))	54.9 °C	-167 kJ/mol
GATCTAATGTAGATC ((((((...))))))	36.6 °C	-107 kJ/mol
GCACGCGGAAACACGTGC (((((.(....).)))))	57.1 °C	-214 kJ/mol
GATTAGGGAAACCCAATC ((((.((....)).))))	31.3 °C	-93.5 kJ/mol
GTCTACGGAAACGTAGAC (((((((....)))))))	61 °C	-193 kJ/mol
GCACGATCGAAAGATTGC (((..(((....))))))	31.7 °C	-78.2 kJ/mol
GATCTCCTGTGAGATC ((((((....))))))	52.5 °C	-191 kJ/mol
GATCTAGGATAGATC ((((((...))))))	48.7 °C	-134 kJ/mol
GATCCGATCTCGGATC ((((((....))))))	62.2 °C	-171 kJ/mol
GGCTCACGAAAGTGTGCC (((.(((....))).)))	64.3 °C	-129 kJ/mol
GTTGGCGAAAGCCACAAC ((((((....)))..)))	33.8 °C	-34.9 kJ/mol
GACGCTGGAAACAACGCC (.((.((....)).)).)	28.2 °C	-52.6 kJ/mol
GATAAACGAAAGTTATC (((.(((....))))))	33.9 °C	-63.3 kJ/mol
GATCCAAGCATGGATC ((((((....))))))	51.8 °C	-172 kJ/mol
GATAGAGCGAAAGCTATC (((..(((....))))))	32.3 °C	-54.5 kJ/mol
GCCATCGAAAGATGAGGC ((((((....)))..)))	46.3 °C	-78.7 kJ/mol
GAGGCCGGAAACGACCCC (.((.((....)).)).)	30.6 °C	-82.3 kJ/mol
GATCCACGGCTGGATC ((((((....))))))	50.5 °C	-164 kJ/mol
GATCCTTCCTAGGATC ((((((....))))))	52.1 °C	-187 kJ/mol
CGTTCGGAAACGACACG ((((((....))).)))	39.3 °C	-113 kJ/mol
GCGAAGGCTCGC ((((....))))	46.9 °C	-60.3 kJ/mol
GTGTCAACGAAAGTTCAC (((..(((....))))))	29.8 °C	-36.4 kJ/mol

Sequence	Tm [1]	folding enthalpy [2]
GTATTCGAAAGAATCTAC ((((((....)))..)))	33.3 °C	-44.9 kJ/mol
GCCCTCGCGAAAGCGGGC (((..(((....))))))	59.6 °C	-59.3 kJ/mol
GCGGTCGAAAGACAACGC ((((((....)))..)))	56.6 °C	-116 kJ/mol
GTCGGCGAAAGCCAGAC ((((((....))).)))	59.4 °C	-68.7 kJ/mol
GCTGTGCGAAAGCAGTGC ((..(((....)))..))	46.6 °C	-65.9 kJ/mol
GCATCTCCGAAAGGATGC (((..(((....))))))	46.1 °C	-120 kJ/mol
GATCTTTAAAAGATC ((((((...))))))	39.9 °C	-96.3 kJ/mol
GGGAAACCGAAAGGTCCC (((..(((....))))))	46.6 °C	-82.5 kJ/mol
GGGTACCGAAAGGTTCCC (((.(((....))).)))	56.2 °C	-127 kJ/mol
GTTGGAACGAAAGTTAAC (((..(((....))))))	29.6 °C	-60.8 kJ/mol
GACGGCCGAAAGGCAGTC (((.(((....))).)))	68.8 °C	-110 kJ/mol
GACGTAACGAAAGTTGTC (((..(((....))))))	37.5 °C	-105 kJ/mol
GGGAAATCGAAAGATCCC (((..(((....))))))	36 °C	-90.5 kJ/mol
GGCGGTGGAAACATCGCC ((((.((....)).))))	63.1 °C	-161 kJ/mol
GAGGGCCCGAAAGGGCTC (((..(((....))))))	43.9 °C	-34.4 kJ/mol
GATCTGTCTGCAGATC ((((((....))))))	52.9 °C	-176 kJ/mol
GATCATATGGATGATC ((((((....))))))	46.1 °C	-117 kJ/mol
GTGATTCGAAAGAAACAC (((.(((....))).)))	46.5 °C	-125 kJ/mol
GTCAGTGGAAACACCGAC (((.(((....))).)))	40.4 °C	-113 kJ/mol
CGCTTCGGAAACGAGCG (((.(((....))))))	49.3 °C	-113 kJ/mol
GTTGGCGAAAGCCAAAAC ((((((....)))..)))	41.5 °C	-43.8 kJ/mol
GCGCTAGGAAACTAACGC (((.(((....))).)))	45.5 °C	-125 kJ/mol
GGGTCACGAAAGTGCCC (((.(((....))))))	58.5 °C	-167 kJ/mol

Sequence	Tm [1]	folding enthalpy [2]
GCACGCGGAAACGTGTGC ((((.((....)).))))	66.7 °C	-193 kJ/mol
GGACAAGCGAAAGCTTCC (((..(((....))))))	29.2 °C	-51.3 kJ/mol
GATCCTATTAGGATC ((((((...))))))	53.4 °C	-145 kJ/mol
GGTATCGAAAGATCAACC ((((((....)))..)))	27 °C	-53.8 kJ/mol
GCGATGCGAAAGCAAAGC ((..(((....)))..))	61 °C	-138 kJ/mol
GTGTCCGAAAGGAGCCAC ((((((....)))..)))	33.5 °C	-60.5 kJ/mol
GGAGAGCCGAAAGGCTCC (((..(((....))))))	43.3 °C	-29 kJ/mol
GGGAAAGAAATTTCCC ((((((....))))))	48.7 °C	-114 kJ/mol
GATCTACTTTAGATC ((((((...))))))	41.7 °C	-126 kJ/mol
GCCGTGCGAAAGCTCAGC ((.(.((....)).).))	40.4 °C	-64.6 kJ/mol
GTTCCGGGAAACTGGAAC (((((.(....).)))))	52.5 °C	-166 kJ/mol
GCGAGGCGAAAGCGTGGC ((.(.((....)).).))	48.9 °C	-63.8 kJ/mol
GCATTTGGAAACAGATGC ((((.((....)).))))	44 °C	-140 kJ/mol
AGGTTGAAAAACCT (((((....)))))	45.6 °C	-85.8 kJ/mol
GCGCAATCGAAAGATCGC (((..(((....))))))	45.5 °C	-101 kJ/mol
GACGTCGGAAACAACGTC (((((.(....).)))))	45.2 °C	-128 kJ/mol
GATCTATCCCTAGATC ((((((....))))))	41.4 °C	-136 kJ/mol
CGATCGGAAACGAAGTCG ((((((....)))..)))	25.6 °C	-48.9 kJ/mol
GAAGATGCGAAAGCATTC (((..(((....))))))	29.9 °C	-44.7 kJ/mol
GATCGCCAAGCGATC ((((((...))))))	67.5 °C	-125 kJ/mol
GCTAGCGGAAACGCTAAC (.(((((....))))).)	40 °C	-53.2 kJ/mol
GCAGAGGGAAACTTCTGC (((((.(....).)))))	48 °C	-146 kJ/mol
GCTTTCGGAAACAAAAGC (((((.(....).)))))	35.5 °C	-99.8 kJ/mol

Sequence	Tm [1]	folding enthalpy [2]
GCGCCGCGAAAGCTGTGC ((.(.((....)).).))	53.9 °C	-85.3 kJ/mol
GATCCACCCCTGGATC ((((((....))))))	49.9 °C	-156 kJ/mol
GCACTTCGAAAGAATTGC (((.(((....))).)))	42.6 °C	-132 kJ/mol
GATCTTCCGAAGATC ((((((...))))))	43 °C	-133 kJ/mol
GATCTGAATGCAGATC ((((((....))))))	47.3 °C	-129 kJ/mol
GATCAAACACTTGATC ((((((....))))))	37.9 °C	-120 kJ/mol
GATCCCAGCCGGGATC ((((((....))))))	64.2 °C	-137 kJ/mol
GCCGAAGGAAACTTTGGC (((.(((....))).)))	51 °C	-165 kJ/mol
GCGTCGCGAAAGCTATGC ((.(.((....)).).))	45 °C	-84.1 kJ/mol
GCTCGGCGAAAGCAGTGC ((.(.((....)).).))	60.6 °C	-48.9 kJ/mol
GCAATGCGAAAGCAATGC (((.(((....))).)))	56.5 °C	-167 kJ/mol
GATCCCTTGCGGGATC ((((((....))))))	60.7 °C	-166 kJ/mol
GTTCTCGGAAACAAGAAC (((((.(....).)))))	33.9 °C	-62 kJ/mol
GGCTAAGGAAACCTAGCC (((((.(....).)))))	46.6 °C	-132 kJ/mol
GCCCGGCGAAAGCTAGGC (((..((....))..)))	56.7 °C	-90 kJ/mol
GCGTTTGGAAACAAATGC ((.((((....)))).))	51.7 °C	-201 kJ/mol
GTTCCTGGAAACGGGAAC (((((.(....).)))))	50.7 °C	-171 kJ/mol
GCAGAGCGAAAGCTAAGC ((..(((....)))..))	43.8 °C	-63 kJ/mol
GATCACCACAGTGATC ((((((....))))))	57.4 °C	-169 kJ/mol
GAACACCGAAAGGTTTC (((.(((....))))))	37.4 °C	-85.7 kJ/mol
GCGTTGCGAAAGCCATGC ((.(.((....)).).))	40.2 °C	-106 kJ/mol
GGCATGGCGAAAGCCGCC (((..(((....))))))	59.4 °C	-67.1 kJ/mol
GCTCCCGAAAGGGCAGC ((((((....))).)))	55.2 °C	-126 kJ/mol
